Results from ChEMBL document CHEMBL2331410, “Synthesis and Pharmacological Characterization of Two Novel, Brain Penetrating P2X7 Antagonists” (ACS Med Chem Lett, 2013).
Values after ≈ are worked out from the molar mass of the structure shown. Active and inactive are the calls of the source. The calls are words filed in the database; no cut-off is given here.

Tests used:
[1] = Solubility of the compound at pH 7; format: physicochemical; settings: buffer
[2] = molecular target: T1, Substance-K receptor (Homo sapiens) (UniProt P21452); test: Inhibition of human NK2 receptor at 1 uM relative to control
T1 sequence (whole entry): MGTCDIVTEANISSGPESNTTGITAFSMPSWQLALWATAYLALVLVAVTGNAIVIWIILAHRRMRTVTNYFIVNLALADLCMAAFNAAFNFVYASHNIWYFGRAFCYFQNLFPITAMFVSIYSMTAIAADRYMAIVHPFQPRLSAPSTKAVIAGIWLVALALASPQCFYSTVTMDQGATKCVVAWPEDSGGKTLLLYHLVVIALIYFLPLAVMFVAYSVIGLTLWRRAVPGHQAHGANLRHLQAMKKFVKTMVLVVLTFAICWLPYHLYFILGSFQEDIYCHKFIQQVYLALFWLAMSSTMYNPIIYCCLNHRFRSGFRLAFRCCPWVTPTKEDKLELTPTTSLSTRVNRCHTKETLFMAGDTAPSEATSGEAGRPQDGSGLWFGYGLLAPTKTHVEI

[3] = Apparent permeability from basolateral to apical side in human Caco2 cells at 1 uM after […] by LC/MS/MS analysis; format: ADME, cell-based; settings: Caco-2
[4] = Inhibition of rat nACHR
[5] = molecular target: T2, Sodium-dependent dopamine transporter (Homo sapiens, UniProt Q01959); test: Inhibition of human dopamine transporter
Rattus norvegicus [6] = test: Ex-vivo P2X7 receptor occupancy in sc dosed Sprague-Dawley rat brain assessed as inhibition of [3H]A804598 binding after 120 mins by autoradiographic analysis; format: functional
[7] = Plasma protein binding in rat by equilibrium dialysis method; format: ADME, cell-free; settings: read-out: PPB (converted)
[8] = Plasma protein binding in human by equilibrium dialysis method; format: ADME, cell-free; settings: read-out: PPB (converted)
[9] = molecular target: T2, Sodium-dependent dopamine transporter; test: Inhibition of human dopamine transporter at 1 uM relative to control
Rattus norvegicus [10] = test: Ex-vivo P2X7 receptor occupancy in Sprague-Dawley rat brain assessed as inhibition of [3H]A804598 binding at 10 mg/kg, sc by autoradiographic analysis; format: functional, organism-based; design: dose 10 mg/kg
In short: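 Single subcutaneous dose given to rats; P2X7 occupancy in brain was assessed ex vivo by autoradiography at several times after dosing, with plasma and brain drug levels measured in parallel. n = 3 per time point, mean ± SEM.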

[11] = molecular target: Sodium-dependent serotonin transporter (Rattus norvegicus, UniProt P31652); test: Displacement of [3H]-Citalopram from SERT in rat brain after 60 mins by scintillation counting analysis; format: tissue-based
P2X purinoceptor 7 [12] = molecular target: T3, P2X purinoceptor 7 (Homo sapiens, UniProt Q99572); test: Antagonist activity at human recombinant P2X7 receptor expressed in human 1321N1 cells assessed as inhibition of BzATP-induced Ca2+ flux after 30 mins by FLIPR assay; format: cell-based
T3 sequence (Q99572 whole entry): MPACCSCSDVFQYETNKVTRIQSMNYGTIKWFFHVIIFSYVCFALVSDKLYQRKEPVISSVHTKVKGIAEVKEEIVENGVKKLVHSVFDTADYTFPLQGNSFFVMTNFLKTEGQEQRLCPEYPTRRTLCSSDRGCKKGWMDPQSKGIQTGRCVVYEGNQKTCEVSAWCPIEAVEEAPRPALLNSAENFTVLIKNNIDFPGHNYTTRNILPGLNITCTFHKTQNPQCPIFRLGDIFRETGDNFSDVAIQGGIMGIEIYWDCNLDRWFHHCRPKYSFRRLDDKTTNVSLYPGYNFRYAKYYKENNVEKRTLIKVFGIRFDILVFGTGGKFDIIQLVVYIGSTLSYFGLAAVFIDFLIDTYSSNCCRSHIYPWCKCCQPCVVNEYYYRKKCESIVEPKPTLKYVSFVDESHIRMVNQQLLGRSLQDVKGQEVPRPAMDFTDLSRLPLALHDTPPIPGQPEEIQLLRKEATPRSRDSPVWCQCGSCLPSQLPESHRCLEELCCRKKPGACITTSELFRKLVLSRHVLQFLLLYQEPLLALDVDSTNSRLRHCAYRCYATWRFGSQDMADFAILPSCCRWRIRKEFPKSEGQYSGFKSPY

[13] = Solubility of the compound at pH 2; format: physicochemical; settings: buffer
Rattus norvegicus [14] = organism: Rattus norvegicus; test: Inhibition of rat nACHR at 1 uM relative to control
[15] = Extraction ratio in mouse liver microsomes at 1 uM by LC/MS/MS analysis; format: ADME, Microsome; settings: read-out: ERH
Rattus norvegicus [16] = organism: Rattus norvegicus; test: Ex-vivo SERT occupancy in Sprague-Dawley rat by autoradiographic analysis; format: functional
P2X purinoceptor 7 [17] = molecular target: T4, P2X purinoceptor 7 (Mus musculus, UniProt Q9Z1M0); test: Antagonist activity at mouse P2X7 receptor assessed as inhibition of ATP-induced Ca2+ flux by FLIPR assay
T4 sequence (Q9Z1M0 whole entry): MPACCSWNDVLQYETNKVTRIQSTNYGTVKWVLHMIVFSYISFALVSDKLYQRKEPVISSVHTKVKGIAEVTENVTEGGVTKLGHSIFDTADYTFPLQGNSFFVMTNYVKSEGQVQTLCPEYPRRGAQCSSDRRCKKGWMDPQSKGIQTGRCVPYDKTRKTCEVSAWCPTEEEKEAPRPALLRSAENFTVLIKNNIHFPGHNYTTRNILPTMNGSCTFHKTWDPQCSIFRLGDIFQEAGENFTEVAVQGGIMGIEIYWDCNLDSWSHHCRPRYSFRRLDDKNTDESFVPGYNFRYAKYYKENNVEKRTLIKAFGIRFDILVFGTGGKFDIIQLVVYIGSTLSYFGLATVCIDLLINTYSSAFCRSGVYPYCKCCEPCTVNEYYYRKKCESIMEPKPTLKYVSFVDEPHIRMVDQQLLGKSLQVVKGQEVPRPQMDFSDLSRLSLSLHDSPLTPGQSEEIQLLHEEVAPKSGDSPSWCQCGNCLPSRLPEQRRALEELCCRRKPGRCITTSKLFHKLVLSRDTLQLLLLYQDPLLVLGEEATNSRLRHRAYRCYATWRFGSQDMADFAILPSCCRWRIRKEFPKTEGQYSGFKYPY

[18] = Extraction ratio in human liver microsomes at 1 uM by LC/MS/MS analysis; format: ADME, Microsome; settings: read-out: ERH
P2X purinoceptor 7 [19] = molecular target: T3, P2X purinoceptor 7; test: Antagonist activity at P2X7 receptor in human PBMC assessed as inhibition of BzATP-induced IL1beta release incubated 30 mins prior to BzATP-challenge measured after 1.5 hrs by ELISA
[20] = Apparent permeability from apical to basolateral side in human Caco2 cells at 1 uM after 60 mins by LC/MS/MS analysis; format: ADME, cell-based; settings: Caco-2
[21] = Protein binding in rat brain; format: ADME, tissue-based; settings: brain tissue, read-out: PB (converted)
P2X purinoceptor 7 [22] = molecular target: T5, P2X purinoceptor 7 (Rattus norvegicus, UniProt Q64663); test: Antagonist activity at rat P2X7 receptor assessed as inhibition of ATP-induced Ca2+ flux by FLIPR assay
T5 sequence (Q64663 whole entry): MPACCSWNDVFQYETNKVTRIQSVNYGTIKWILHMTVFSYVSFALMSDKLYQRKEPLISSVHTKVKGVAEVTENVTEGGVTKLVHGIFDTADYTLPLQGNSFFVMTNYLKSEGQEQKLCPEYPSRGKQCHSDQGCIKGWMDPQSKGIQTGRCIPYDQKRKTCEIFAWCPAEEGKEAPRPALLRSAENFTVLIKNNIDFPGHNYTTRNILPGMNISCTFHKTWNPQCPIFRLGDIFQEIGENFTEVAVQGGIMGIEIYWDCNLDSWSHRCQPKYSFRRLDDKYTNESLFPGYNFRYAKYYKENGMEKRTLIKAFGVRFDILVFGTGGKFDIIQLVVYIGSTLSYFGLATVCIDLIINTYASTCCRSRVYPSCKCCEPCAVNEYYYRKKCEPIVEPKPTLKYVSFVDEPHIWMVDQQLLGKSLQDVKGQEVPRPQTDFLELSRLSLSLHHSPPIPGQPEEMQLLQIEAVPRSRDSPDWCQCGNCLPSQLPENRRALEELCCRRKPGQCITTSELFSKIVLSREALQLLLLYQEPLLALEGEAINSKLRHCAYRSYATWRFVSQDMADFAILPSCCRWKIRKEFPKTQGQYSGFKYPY

[23] = molecular target: Sodium-dependent serotonin transporter (Homo sapiens, UniProt P31645); test: Displacement of [3H]-Citalopram from human SERT expressed in human HEK293 cells after 1 hr by scintillation counting analysis; format: cell-based
P2X purinoceptor 7 [24] = molecular target: T3, P2X purinoceptor 7; test: Displacement of [3H]-A804598 from human recombinant P2X7 receptor expressed in human 1321N1 cell membranes after 1 hr by […]
P2X purinoceptor 7 [25] = molecular target: T3, P2X purinoceptor 7; test: Antagonist activity at P2X7 receptor in human whole blood assessed as inhibition of BzATP-induced IL1beta release incubated 30 mins prior to BzATP-challenge measured after 1.5 hrs by ELISA
[26] = Extraction ratio in rat liver microsomes at 1 uM by LC/MS/MS analysis; format: ADME, Microsome; settings: read-out: ERH
P2X purinoceptor 7 [27] = molecular target: T5, P2X purinoceptor 7; test: Antagonist activity at rat P2X7 receptor by radioligand binding assay
Rattus norvegicus [28] = test: Ex-vivo P2X7 receptor occupancy in sc dosed Sprague-Dawley rat brain assessed as inhibition of [3H]A804598 binding after 15 mins by autoradiographic analysis; format: functional
Rattus norvegicus [29] = test: Ex-vivo P2X7 receptor occupancy in Sprague-Dawley rat brain assessed as inhibition of [3H]A804598 binding at 30 mg/kg, sc after 2 hrs by autoradiographic analysis relative to control; format: functional; settings: route subcutaneous
In short: (§1)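 Rat brain P2X7 occupancy by ex vivo autoradiography after one 30 mg/kg subcutaneous dose, followed over time. Plasma and brain drug levels were measured at the same time points. n = 3 per time point, mean ± SEM.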

Rattus norvegicus [30] = test: Ex-vivo P2X7 receptor occupancy in Sprague-Dawley rat brain assessed as inhibition of [3H]A804598 binding at 30 mg/kg, sc by autoradiographic analysis; format: functional, organism-based; design: dose 30 mg/kg; in short: as §1

Chain of Sodium-dependent serotonin transporter (Rattus norvegicus, UniProt P31652) (P31652 whole entry): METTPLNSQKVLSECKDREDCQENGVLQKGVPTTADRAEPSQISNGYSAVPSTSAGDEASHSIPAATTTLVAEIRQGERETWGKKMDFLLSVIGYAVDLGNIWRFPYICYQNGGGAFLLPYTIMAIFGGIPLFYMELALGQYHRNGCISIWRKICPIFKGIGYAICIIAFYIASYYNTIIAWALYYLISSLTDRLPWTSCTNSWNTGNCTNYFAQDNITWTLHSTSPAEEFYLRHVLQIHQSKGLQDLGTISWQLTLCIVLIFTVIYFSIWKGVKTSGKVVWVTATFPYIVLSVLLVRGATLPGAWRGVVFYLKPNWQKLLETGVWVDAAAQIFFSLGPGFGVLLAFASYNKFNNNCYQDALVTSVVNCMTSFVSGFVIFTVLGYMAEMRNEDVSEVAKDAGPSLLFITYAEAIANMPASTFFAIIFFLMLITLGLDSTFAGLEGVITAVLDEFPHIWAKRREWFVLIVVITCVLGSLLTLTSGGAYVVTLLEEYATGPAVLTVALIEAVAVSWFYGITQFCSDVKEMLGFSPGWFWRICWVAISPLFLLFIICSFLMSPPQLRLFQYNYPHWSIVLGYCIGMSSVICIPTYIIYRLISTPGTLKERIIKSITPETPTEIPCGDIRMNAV
T2 sequence (Q01959 whole entry): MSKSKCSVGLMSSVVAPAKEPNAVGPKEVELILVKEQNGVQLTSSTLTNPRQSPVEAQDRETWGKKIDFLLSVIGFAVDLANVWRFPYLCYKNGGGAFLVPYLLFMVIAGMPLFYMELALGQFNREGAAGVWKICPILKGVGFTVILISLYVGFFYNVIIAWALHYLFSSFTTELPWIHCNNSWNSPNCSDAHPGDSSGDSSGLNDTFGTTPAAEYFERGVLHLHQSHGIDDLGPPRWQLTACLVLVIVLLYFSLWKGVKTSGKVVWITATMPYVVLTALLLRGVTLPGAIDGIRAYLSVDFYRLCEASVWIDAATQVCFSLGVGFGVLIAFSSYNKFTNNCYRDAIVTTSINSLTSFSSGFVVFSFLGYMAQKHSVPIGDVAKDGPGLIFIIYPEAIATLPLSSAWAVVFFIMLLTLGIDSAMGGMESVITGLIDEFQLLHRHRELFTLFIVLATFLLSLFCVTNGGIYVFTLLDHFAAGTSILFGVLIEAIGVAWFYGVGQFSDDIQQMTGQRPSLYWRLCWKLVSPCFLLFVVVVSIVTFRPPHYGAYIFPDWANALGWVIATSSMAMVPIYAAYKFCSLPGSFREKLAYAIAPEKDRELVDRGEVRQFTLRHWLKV
Chain of Sodium-dependent serotonin transporter (Homo sapiens, UniProt P31645) (P31645 whole entry): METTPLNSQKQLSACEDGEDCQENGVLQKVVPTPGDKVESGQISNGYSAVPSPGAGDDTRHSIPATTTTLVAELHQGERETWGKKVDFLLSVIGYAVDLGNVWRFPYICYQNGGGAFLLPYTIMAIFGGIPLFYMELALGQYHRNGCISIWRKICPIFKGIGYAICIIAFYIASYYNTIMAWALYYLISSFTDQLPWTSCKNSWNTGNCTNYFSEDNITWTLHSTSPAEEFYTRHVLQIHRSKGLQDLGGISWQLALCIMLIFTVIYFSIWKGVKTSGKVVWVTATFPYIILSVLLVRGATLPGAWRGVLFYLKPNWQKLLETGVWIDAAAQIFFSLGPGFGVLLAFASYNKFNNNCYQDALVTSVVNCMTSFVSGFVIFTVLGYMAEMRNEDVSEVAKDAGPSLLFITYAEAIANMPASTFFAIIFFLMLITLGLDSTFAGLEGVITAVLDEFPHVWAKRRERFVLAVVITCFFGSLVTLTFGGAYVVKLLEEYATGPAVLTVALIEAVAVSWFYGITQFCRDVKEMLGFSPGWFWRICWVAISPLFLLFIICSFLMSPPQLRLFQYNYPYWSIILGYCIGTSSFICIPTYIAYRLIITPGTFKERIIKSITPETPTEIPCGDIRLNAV

Question: With `CN1CCc2c(cccc2C(=O)NCC2(N3CCN(c4ccccc4)CC3)CCCCC2)C1` as the molecule, how does the solubility [1] read?
Answer: Its solubility is 90 µM (≈ 40.2 µg/mL).

Question: And the inhibition [2]?
Answer: The inhibition was 68%.

Question: And the Papp B→A at 1 µM [3]?
Answer: Its Papp B→A at 1 µM is 2.1 ×10⁻⁶ cm/s.

Question: And the IC50 [4]?
Answer: The IC50 was 910 nM.

Question: What about the IC50 [5] of the same molecule?
Answer: The IC50 was 290 nM.

Question: What about the ED50 (Rattus norvegicus [6]) of the same molecule?
Answer: The ED50 was 0.3 mg/kg.

Question: And the fraction unbound [7]?
Answer: Its fraction unbound is 0.044.

Question: What about the fraction unbound [8] of the same molecule?
Answer: The fraction unbound was 0.165.

Question: What about the inhibition [9] of the same molecule?
Answer: Its inhibition is 93%.

Question: What about the Activity (Rattus norvegicus [10]) of the same molecule?
Answer: The Activity was “Active”.

Question: What about the Ki [11] of the same molecule?
Answer: Its Ki is 20 nM.

Question: What about the IC50 (P2X purinoceptor 7 [12]) of the same molecule?
Answer: The IC50 was 20 nM.

Question: And the solubility [13]?
Answer: Its solubility is 95 µM (≈ 42.4 µg/mL).

Question: What about the inhibition (Rattus norvegicus [14]) of the same molecule?
Answer: Its inhibition is 54%.

Question: And the hepatic extraction ratio at 1 µM [15]?
Answer: The hepatic extraction ratio at 1 µM was 0.9.

Question: What about the ED50 (Rattus norvegicus [16]) of the same molecule?
Answer: Its ED50 is 24 mg/kg.

Question: And the IC50 (P2X purinoceptor 7 [17])?
Answer: The IC50 was 79.4 nM.

Question: What about the hepatic extraction ratio at 1 µM [18] of the same molecule?
Answer: Its hepatic extraction ratio at 1 µM is 0.9.

Question: What about the IC50 (P2X purinoceptor 7 [19]) of the same molecule?
Answer: The IC50 was 39.8 nM.

Question: What about the Papp A→B at 1 h, 1 µM [20] of the same molecule?
Answer: Its Papp A→B at 1 h, 1 µM is 11 ×10⁻⁶ cm/s.

Question: And the fraction unbound [21]?
Answer: Its fraction unbound is 0.024.

Question: What about the IC50 (P2X purinoceptor 7 [22]) of the same molecule?
Answer: Its IC50 is 15.8 nM.

Question: And the Ki [23]?
Answer: Its Ki is 15.8 nM.

Question: And the Ki (P2X purinoceptor 7 [24])?
Answer: Its Ki is 12.6 nM.

Question: And the IC50 (P2X purinoceptor 7 [25])?
Answer: The IC50 was 200 nM.

Question: What about the hepatic extraction ratio at 1 µM [26] of the same molecule?
Answer: Its hepatic extraction ratio at 1 µM is 0.86.

Question: What about the Ki (P2X purinoceptor 7 [27]) of the same molecule?
Answer: Its Ki is 0.794 nM.

Question: What does the source list for `O=C(NCC1(N2CCN(c3ccccc3)CC2)CCOCC1)c1cccnc1Sc1ccccc1`?
Answer: solubility [1]: 31 µM (≈ 15.1 µg/mL); ED50 (Rattus norvegicus [28]): 2.5 mg/kg; fraction unbound [7]: 0.029; fraction unbound [8]: 0.022; Ki [11]: 3160 nM; Occ (Rattus norvegicus [29]): >50%; solubility [13]: 400 µM (≈ 195 µg/mL); hepatic extraction ratio at 1 µM [15]: > 0.93; IC50 (P2X purinoceptor 7 [17]): 31.6 nM; hepatic extraction ratio at 1 µM [18]: > 0.95; IC50 (P2X purinoceptor 7 [19]): 25.1 nM; fraction unbound [21]: 0.017; IC50 (P2X purinoceptor 7 [22]): 63.1 nM; Ki (P2X purinoceptor 7 [24]): 12.6 nM; IC50 (P2X purinoceptor 7 [25]): 200 nM; hepatic extraction ratio at 1 µM [26]: > 0.92; Activity (Rattus norvegicus [30]): Active; Ki (P2X purinoceptor 7 [27]): 2 nM
